Assay outcomes: PubChem, several laboratories
LMPTP block = LMPTP (human) inhibition; recombinant LMPTP-A, OMFP fluorogenic substrate, fluorescence intensity; inhibition, % at 20 µM; actives 0.22% (n = 360,000); AID 651560;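 active means compounds that cut the enzyme signal by at least half of the control window in the single-dose screen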;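 further: plate controls were DMSO wells with enzyme plus substrate for no effect and substrate without enzyme for full effect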
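Buffer or medium: Bis-Tris pH 6.0, DTT, detergent; Assay system: LMPTP-A enzyme; Quantity: 0.625 nM enzyme; Detection: endpoint fluorescence intensity; Times: 50 min dark incubation at room temperature; Controls: substrate-only low control, DMSO enzyme-plus-substrate high control; Doses: single 20 µM dose; Read-out: percent inhibition versus substrate-only and uninhibited controls; Reagent: 400 µM OMFP.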
SUMO1 PPI mod = SUMO1-SIM interaction modulation; P63165; SUMO1 binding to a labelled peptide, TR-FRET, 1 h; inhibition, % at 20 µM; actives 0.33% (n = 360,000); AID 602429; in the data active means inhibition above about 37%
Scp1 inh = Scp-1 (human) phosphatase inhibition. inhibition, % at 20 µM. Recombinant Scp1, phosphopeptide, malachite green phosphate absorbance. Q9GZU7. AID 493091. actives 0.88% (n = 340,000);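 active means inhibition above about 50% at 20 µM, limit read from the data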;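 further: plate controls were DMSO wells with enzyme for no effect and wells lacking enzyme for full effect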
Target sequence (Q9GZU7 76-261 limits assumed): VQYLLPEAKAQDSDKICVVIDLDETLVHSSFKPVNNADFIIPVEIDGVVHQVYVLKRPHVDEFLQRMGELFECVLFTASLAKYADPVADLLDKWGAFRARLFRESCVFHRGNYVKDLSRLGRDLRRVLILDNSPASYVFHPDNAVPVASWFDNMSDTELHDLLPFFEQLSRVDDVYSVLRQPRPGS
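Test system: SCP-1 phosphatase catalytic domain, residues 76-261 | Compound dosing: One concentration, 20 µM, with 1.0% DMSO | Schedule: 45 min room-temperature reaction, 5 min colour, 30 min stabiliser | Detection: Absorbance at 630 nm | Read-out basis: % inhibition of SCP-1 phosphate liberation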
GRK2 inh = human GRK2 inhibition via aptamer displacement; actives 0.59% (n = 330,000); bead flow cytometry, FAM-aptamer displacement from GRK2; AID 488847; P25098; inhibition of aptamer binding, % at 10 µM;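 active means inhibition of aptamer binding above 40%, roughly 3 SD of noise, on plates passing a quality check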;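 further: median bead fluorescence of bound FAM aptamer so fluorescent compounds give negative values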
DNMT1 block = DNMT1 (human) enzyme inhibition | P26358 | DNMT1 molecular beacon, Hinp1I cleavage, fluorescence | inhibition (reported as % activation of signal), % at 10 µM | actives 0.83% (n = 360,000) | AID 588458; in the data active means inhibition above about 50%
STEP block = inhibitors of human striatal-enriched phosphatase STEP; AID 588621; actives 0.25% (n = 360,000); inhibition, % at 20 µM; P54829; recombinant STEP, OMFP fluorogenic substrate, fluorescence;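 active means inhibition at 20 µM, scaled per plate between control wells, above about 37%, limit read from the data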;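 further: 0% = DMSO with enzyme and substrate and 100% = substrate only without enzyme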
Target sequence (P54829 whole entry, looked up): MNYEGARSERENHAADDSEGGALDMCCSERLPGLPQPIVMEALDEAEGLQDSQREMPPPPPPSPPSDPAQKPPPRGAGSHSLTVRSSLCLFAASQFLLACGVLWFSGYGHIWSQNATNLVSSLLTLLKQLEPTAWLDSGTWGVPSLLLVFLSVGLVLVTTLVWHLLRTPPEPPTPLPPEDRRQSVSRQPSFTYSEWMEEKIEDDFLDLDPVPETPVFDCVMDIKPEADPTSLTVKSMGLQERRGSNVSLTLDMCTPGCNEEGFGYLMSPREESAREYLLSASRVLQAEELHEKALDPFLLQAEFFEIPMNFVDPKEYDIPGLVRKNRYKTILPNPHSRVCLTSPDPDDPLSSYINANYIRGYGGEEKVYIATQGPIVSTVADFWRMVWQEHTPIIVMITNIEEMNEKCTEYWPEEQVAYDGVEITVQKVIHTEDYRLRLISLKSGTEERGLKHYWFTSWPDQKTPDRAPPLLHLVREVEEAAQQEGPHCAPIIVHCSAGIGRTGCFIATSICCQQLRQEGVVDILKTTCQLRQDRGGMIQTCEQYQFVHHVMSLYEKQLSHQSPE
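System: STEP (striatal-enriched tyrosine phosphatase) enzyme, cell-free; medium: Bis-Tris pH 6.0 buffer with DTT, detergent; dosing: 20 µM, 1% DMSO; times: reaction 20 min, ambient temperature; detection: fluorescence, 480/540 nm; read-out basis: normalized % inhibition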
Scp-1 conf = Scp-1 (human) inhibition, single-dose confirmed; shares compounds with Scp1 inh; actives 61% (n = 2,500); AID 540281; recombinant SCP-1 catalytic domain, phosphate release, malachite green absorbance; inhibition, % at 20 µM;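 further: plate controls were DMSO with enzyme for no effect and buffer wells lacking enzyme for full effect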
Scp-1 MG ctr = interferes with malachite green readout, flagging false Scp-1 hits; shares compounds with Scp1 inh; Colorimetric interference counterscreen, malachite green absorbance 630 nm; 2,500 tested, under 10 active; AID 540313; apparent inhibition (interference), % at 20 µM;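 further: compounds added after enzyme reaction finished so only phosphate colour detection is probed; plate controls were DMSO wells with completed Scp-1 reaction for no effect and substrate wells lacking enzyme for full effect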
Scp-1 Tm shift = binds human Scp-1, shifting its melting temperature; shares compounds with Scp1 inh; actives 25% (n = 1,500); Recombinant SCP1, Sypro Orange thermal shift Tm; thermal shift relative to vanadate control, % at 40 µM;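 active means substances whose mean melting-temperature shift, as a percentage of the reference inhibitor's shift, reaches about 5.3%, limit read from the data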;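 further: 0% = Tm of DMSO wells and 100% = Tm with sodium orthovanadate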
Numbers without * were called inactive; / = not tested or not shown. Compounds with a hit are over-represented: about 2.2% of the library has one in this group of screens.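 How the source made its calls, unless noted: active means inhibition of at least 30% at 20 µM; inactive means the rest.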

SMILES	LMPTP block	SUMO1 PPI mod	Scp1 inh	GRK2 inh	DNMT1 block	STEP block	Scp-1 conf	Scp-1 MG ctr	Scp-1 Tm shift
CCOC(=O)c1cc2c(=O)n3cccc(C)c3nc2n(Cc2ccco2)c1=NC(=O)c1cccnc1	1.7	10.7	52.0*	/	15.3	-19.1	43.7*	-11.5	6.9*
COc1ccc(S(=O)(=O)CCC(=O)Nc2c(C)n(C)n(-c3ccccc3)c2=O)cc1	-0.7	2.0	54.7*	0.0	2.9	-1.1	-14.7	-17.2	/
OCC[C@H]1NCc2cc(CO)cc(-c3ccccc3)c21	1.5	2.6	-10.9	/	-8.3	-2.2	/	/	/
CCC(C)C1Nc2ccc(C(=O)NCCc3ccc(OC)c(OC)c3)cc2NC1=O (stereo not drawn)	-2.8	-2.3	-4.8	0.0	0.7	1.8	-8.4	-6.5	/
COc1ccccc1NC(C)=[N+](C)CCNS(=O)(=O)c1ccc(Cl)cc1	-0.9	3.4	95.7*	9.0	0.8	0.1	80.7*	-14.8	-9.2
Cc1ccc(C)c(NC(=O)CSc2sc3c(O)cc(=O)[nH]c3c2C#N)c1	7.9	9.1	60.0*	4.0	15.2	5.7	67.0*	1.4	10.5*
C[C@H]1CN([C@@H](C)CO)C(=O)CCCn2nncc2CO[C@@H]1CN(C)S(=O)(=O)c1cccc(F)c1	0.5	2.3	/	/	2.8	3.5	/	/	/
N#C/C(=C\c1cccc(OCC(=O)O)c1)c1nc2ccccc2[nH]1	0.9	-1.1	-8.3	0.0	0.1	-1.3	/	/	/
O=C(O)c1ccc(N2C(=O)c3cccnc3C2=O)cc1	-0.3	-3.6	-3.3	1.0	3.3	0.1	/	/	/
O=C(COc1cccnc1[N+](=O)[O-])Nc1c(Cl)cccc1Cl	-0.5	-18.4	-12.4	0.0	-2.8	3.3	/	/	/
Cc1cc(OCC[N+]2(C)CCCCC2)nc2ccccc12	0.0	-0.8	102.4*	0.0	6.2	-3.3	89.9*	-7.9	-20.1
CCOc1ccc(C(=O)OCC(=O)N2CCCC2)cc1	-2.4	0.9	-0.8	2.0	1.2	-1.5	/	/	/
COc1ccc(-c2sc3ccc(N4CCOCC4)cc3c2C#CC2(O)CCCCC2)cc1	2.0	-12.2	1.9	0.0	-50.8	0.0	/	/	/
COc1cccc(NC(=O)C2(C)CCN2C(=O)CC2CC2)c1 (stereo not drawn)	-1.6	-2.6	/	/	0.2	-0.9	/	/	/
CCOC(=O)c1ccc(N2C(=O)c3n[nH]c(C)c3C2c2ccc(OC)c(OC)c2)cc1 (stereo not drawn)	-0.8	3.3	57.5*	4.0	-5.3	1.3	-9.3	-4.3	/
Cc1cc(C)c2nc(NC(=O)c3ccco3)sc2c1	1.8	-0.4	19.5	0.0	-2.3	-0.1	/	/	/
O=C(COc1ccc(-n2cnnn2)cc1)Nc1cccc(Cl)c1Cl	21.5	6.5	69.0*	0.0	49.1	11.1	67.5*	-11.2	-17.4
NNc1nccc(Nc2ccccc2C(=O)O)n1	19.7	26.9	66.2*	0.0	2.0	0.0	65.1*	-7.1	-0.1
Cc1ccc2nc(N3CCCCC3)c(C=O)c(=O)n2c1	/	/	/	0.0	/	/	/	/	/
N=C1/C(=C/c2ccc(-c3cccc(C(=O)O)c3)o2)C(=O)N=C2SC(CC(=O)N3CCOCC3)=NN12	2.2	32.8	79.0*	4.0	56.2*	25.0	58.0*	-12.9	2.4
Cc1cn(CC(=O)N[C@H](C)c2cccc3ccccc23)c(=O)[nH]c1=O	-1.9	-0.3	-0.1	/	0.8	-1.7	-21.2	-20.3	/
CN(Cc1cnccn1)C(=O)C1CCC(=O)N(CCc2ccc(Cl)cc2)C1 (stereo not drawn)	-1.4	-4.2	-11.7	2.0	2.1	-0.6	/	/	/
CCCCn1c(N)c(N(CC(C)C)C(=O)CC(NC(=O)c2ccccc2Cl)c2ccccc2)c(=O)[nH]c1=O (stereo not drawn)	2.2	-4.2	/	/	-3.1	-0.8	/	/	/
COC(=O)[C@]12CCCCC=C1N(Cc1cccc3ccccc13)C(=O)[C@H](CC(=O)NCCC(C)C)C2	0.4	-5.1	/	/	/	/	/	/	/
O=C(COc1ncnc2sccc12)N1CCN(C(=O)c2ccco2)CC1	5.5	46.5*	91.5*	8.0	35.4	7.1	63.9*	-20.2	1.8
SMILES	LMPTP block	SUMO1 PPI mod	Scp1 inh	GRK2 inh	DNMT1 block	STEP block	Scp-1 conf	Scp-1 MG ctr	Scp-1 Tm shift
Cc1ccccc1NC(=O)CN1C(=O)S/C(=C\c2ccc(-c3cc(C(=O)O)ccc3C)o2)C1=O	47.5	11.2	97.8*	/	30.4	5.9	68.9*	-15.8	-483.5
C[N+]1(CC(=O)OCCCc2ccccc2)CCCC1	-1.5	-3.1	61.9*	0.0	-1.1	-0.5	82.4*	-18.6	-26.1
COc1ccc(/C(C)=N/NC(=O)CNC(=O)/C=C\c2ccco2)cc1	-0.8	-4.0	81.5*	11.0	18.6	-0.5	64.5*	-11.8	-5.5
COCCN(C(=O)C1CC(=O)N(Cc2ccc(C)cc2)C1)c1c(N)n(CC(C)C)c(=O)[nH]c1=O (stereo not drawn)	0.6	0.6	-0.1	0.0	-1.8	-2.9	/	/	/
Cc1cc(Cl)c(S(=O)(=O)NC(C(=O)O)C(C)C)cc1OCC(=O)NC1CCCCC1 (stereo not drawn)	-1.9	2.5	54.5*	0.0	-3.4	1.1	43.4*	-15.3	0.1
Cc1cc(NC(=O)CSCC(=O)N(c2ccc(F)cc2)C(C(=O)NC2CCCCC2)c2ccc(O)c(O)c2)no1 (stereo not drawn)	-1.1	2.0	38.1	0.0	4.7	-4.0	/	/	/
Cc1cccc(NC(=O)c2cc(-c3cc(C)ccc3O)n[nH]2)c1	-0.5	-0.3	-21.8	0.0	4.7	-2.6	/	/	/
CC1(C)CC(N2CCCC2)=CC(=[N+]2CCCC2)C1	-0.8	1.8	100.0*	0.0	-1.4	-1.6	92.1*	-11.4	-20.1
O=C(Nc1cccc(Cl)c1)c1cccc(N2C(=O)C3CC=CCC3C2=O)c1 (stereo not drawn)	0.8	37.7	51.5*	38.0	24.2	19.1	28.1	-14.5	/
C=CCc1cc(/C=C/c2nc(O)c([N+](=O)[O-])c(=O)[nH]2)cc(OC)c1O	-5.3	14.6	63.7*	7.0	31.3	3.3	58.5*	-12.0	11.1*
COc1ccc(S(=O)(=O)/N=C2/NC(=O)/C(=C\c3ccco3)S2)cc1	-1.4	8.5	0.5	7.0	23.4	1.1	/	/	/
CC1(C(=O)NS(=O)(=O)c2ccc(Cl)cc2)CCN1C(=O)C1CC1 (stereo not drawn)	-1.2	0.9	/	/	2.7	-2.6	/	/	/
CCCCCCn1c(-c2ccco2)nc2oc3cc(OC)ccc3c(=O)c2c1=O	5.3	-7.0	56.0*	2.0	49.1	0.8	50.4*	-4.9	0.2
